Experimental data taken from ChEMBL document CHEMBL3351723, “New derivatives of lupane triterpenoids disturb breast cancer mitochondria and induce cell death” (Bioorg Med Chem, 2014).
Calls of active or inactive are those of the source. No cut-off for these calls is given here.

Columns and labels:
[1] = Cytotoxicity against human MCF12A cells at 0.125 to 2 ug/ml after 1 to 5 days by sulforhodamine B assay; assay type: cell-based; settings: mcf-12a
Procedure, shortened: (§1)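 Non-tumor cells seeded at 2×10^4 cells/ml and treated 24 h after seeding, in high-glucose DMEM with pyruvate, 10% FBS and penicillin-streptomycin, 37°C, 5% CO2. Compound exposure 0.125–2 μg/ml for 1, 3 and 5 days, with vehicle controls. Cells fixed and stained with sulforhodamine B for total cell mass. Data given as % of untreated control at each time point; five independent experiments.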

BJ = test: Cytotoxicity against human BJ cells at 0.125 to 2 ug/ml after 1 to 5 days by sulforhodamine B assay; assay type: cell-based; procedure, shortened: as §1
[2] = Cell cycle arrest against human Hs578T cells assessed as increase in cells at G0/G1 phase at 0.5 ug/ml after 24 to 48 hrs by propidium iodide staining based flow cytometry; assay type: functional; settings: Hs-578T
Procedure, shortened: (§2)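 Log-phase Hs578T cells exposed 24 and 48 h to 0.5 μg/ml. Adherent plus floating cells fixed in cold 70% ethanol, kept overnight at -20°C, washed into PBS-T (132 mM NaCl, 4 mM KCl, 1.2 mM NaH2PO4, 0.1% Tween). Treated with 20 μg/ml RNase for 45 min at 37°C, then propidium iodide for 30 min at 37°C. Phase percentages read by flow cytometry. Mean ± SEM, 5 experiments.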

[3] = Cell cycle arrest against human Hs578T cells assessed as decrease in cells at S phase at 0.5 ug/ml after 24 to 48 hrs by propidium iodide staining based flow cytometry; assay type: functional; settings: Hs-578T; procedure, shortened: as §2
Hs-578T [4] = test: Cytotoxicity against human Hs578T cells at 0.125 to 2 ug/ml incubated for 6 hrs folowed by drug wash out and fresh medium addition and measured 5 days after wash out; assay type: functional, cell-based
MDA-MB-231 [5] = test: Cytotoxicity against human MDA-MB-231 cells at 0.125 to 2 ug/ml after 1 to 5 days by sulforhodamine B assay in presence of taxol; assay type: functional, cell-based
Hs-578T [6] = test: Cytotoxicity against human Hs578T cells at 0.125 to 2 ug/ml after 1 to 5 days by sulforhodamine B assay in presence of taxol; assay type: functional, cell-based
MCF7 [7] = test: Cytotoxicity against human MCF7 cells at 0.125 to 2 ug/ml after 1 to 5 days by sulforhodamine B assay in presence of taxol; assay type: functional, cell-based
[8] = Cell cycle arrest against human Hs578T cells assessed as decrease in cells at G2/M phase at 0.5 ug/ml after 24 to 48 hrs by propidium iodide staining based flow cytometry; assay type: functional; settings: Hs-578T; procedure, shortened: as §2
MDA-MB-231 [9] = test: Cytotoxicity against human MDA-MB-231 cells at 0.125 to 2 ug/ml after 1 to 5 days by sulforhodamine B assay; assay type: functional, cell-based
Procedure, shortened: (§3)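 Sulforhodamine B growth assay in high-glucose DMEM with 10% FBS. Cancer cells seeded at 1×10^4 cells/ml; compound (0.125–2 μg/ml) added 24 h after seeding and left for 1, 3 or 5 days. Cells fixed, total mass stained. Expressed as % of untreated cells at the same time point. Mean ± SEM, five independent experiments.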

Hs-578T [10] = test: Cytotoxicity against human Hs578T cells at 0.125 to 2 ug/ml after 1 to 5 days by sulforhodamine B assay; assay type: functional, cell-based; procedure, shortened: as §3
MCF7 [11] = test: Cytotoxicity against human MCF7 cells at 0.125 to 2 ug/ml after 1 to 5 days by sulforhodamine B assay; assay type: functional, cell-based; procedure, shortened: as §3

SMILES: C=C(C)[C@@H]1CC[C@]2(COC(=O)C[n+]3ccc(C)cc3C)CC[C@]3(C)[C@H](CC[C@@H]4[C@@]5(C)CC[C@H](OC(=O)C[n+]6ccc(C)cc6C)C(C)(C)[C@@H]5CC[C@]43C)[C@@H]12.[Cl-].[Cl-]
- Activity [1]: Toxic
- Activity (BJ): Toxic
- G0/G1 cell cycle arrest [2]: Active
- inhibition [3]: Active
- inhibition (Hs-578T [4]): Active

SMILES: C=C(C)[C@@H]1CC[C@]2(COC(=O)C(C)[n+]3ccc(N(C)C)cc3)CC[C@]3(C)[C@H](CC[C@@H]4[C@@]5(C)CC[C@H](OC(=O)C(C)[n+]6ccc(N(C)C)cc6)C(C)(C)[C@@H]5CC[C@]43C)[C@@H]12.[Cl-].[Cl-] (some centres not stated)
- Activity [1]: Toxic
- Activity (BJ): Toxic
- inhibition (MDA-MB-231 [5]): Active
- inhibition (Hs-578T [6]): Active
- inhibition (MCF7 [7]): Active
- Activity [2]: Active
- inhibition [3]: Active
- inhibition [8]: Active
- inhibition (Hs-578T [4]): Active

SMILES: C=C(C)[C@@H]1CC[C@]2(COC(=O)CCC[n+]3ccc(N(C)C)cc3)CC[C@]3(C)[C@H](CC[C@@H]4[C@@]5(C)CC[C@H](OC(=O)CCC[n+]6ccc(N(C)C)cc6)C(C)(C)[C@@H]5CC[C@]43C)[C@@H]12.[Br-].[Br-]
- Activity [1]: Toxic
- Activity (BJ): Toxic
- inhibition (MDA-MB-231 [9]): Active
- inhibition (Hs-578T [10]): Active
- inhibition (MCF7 [11]): Active
- Activity [2]: Active
- inhibition [3]: Active
- inhibition (Hs-578T [4]): Active
